Measured values gathered from unrelated publications.
Lines come from different studies, so protocols differ.
Target: Testis-specific serine/threonine-protein kinase 3 (TSSK3, Homo sapiens, UniProt Q96PN8)
Sequence (Q96PN8 1-268, as in one of the studies): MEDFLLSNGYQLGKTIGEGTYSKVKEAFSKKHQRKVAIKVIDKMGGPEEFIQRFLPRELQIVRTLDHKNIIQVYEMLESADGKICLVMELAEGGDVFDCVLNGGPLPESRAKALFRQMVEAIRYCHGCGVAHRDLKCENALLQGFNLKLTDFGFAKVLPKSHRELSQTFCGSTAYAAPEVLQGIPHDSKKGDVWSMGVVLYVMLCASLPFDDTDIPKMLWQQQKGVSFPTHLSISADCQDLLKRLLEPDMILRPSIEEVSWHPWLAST

Structure (SMILES)	effect on	mode	technique	concentration	measurement	result
CN1CC(Oc2cnc(C#N)cc2-c2ccn3nc(NC(=O)C4CC4)cc3c2)C1	enzyme activity	inhibitor	–	1 µM	inhibition	-3%
CC(C)(O)[C@H]1CC[C@H](Nc2ccc3ncc(-c4cccc(C(F)(F)F)c4)n3n2)CC1	enzyme activity	inhibitor	–	1 µM	remaining activity	110%
CO[C@H]1CC[C@H](CNc2ccc(S(=O)(=O)NC(=O)c3ccc(N4CCN(CC5=C(c6ccc(Cl)cc6)CC(C)(C)CC5)CC4)cc3Oc3cnc4[nH]ccc4c3)cc2[N+](=O)[O-])CC1	cell-free assay	–	competition with immobilised ligand	1 µM	remaining binding	70%
COc1cc(Cl)c(C(=O)N[C@@H](CN[C@H]2CC[C@@H](N)CC2)Cc2ccc(C#N)cc2)cc1-c1ccc(CN[C@H](C)c2ccc(C)cc2)o1	enzyme activity	inhibitor	–	1 µM	remaining activity	97%
CSc1cccnc1N1CCN(Cc2nc3ccccc3[nH]2)CC1	cell-free assay	–	competition with immobilised ligand	1 µM	remaining binding	98%
Cc1ccc(C(=O)Nc2ccc(CN3CCN(C)CC3)c(C(F)(F)F)c2)cc1C#Cc1cnc2cccnn12	enzyme activity	inhibitor	–	23.5 nM	remaining activity	84%
Cc1sc(C(=O)NC2COC2)cc1-n1cc(NC(=O)Nc2c(F)cccc2Cl)cn1	enzyme activity	inhibitor	–	10 µM	remaining activity	100%
Nc1ncnc2occ(-c3ccc(NC(=O)Nc4cc(C(F)(F)F)ccc4F)cc3)c12	cell-free assay	inhibitor	–	20 µM	remaining signal	39%
CC1CCCN1c1nccc(-c2cnn3ncccc23)n1 (stereo not shown)	binding	–	–	1 µM	remaining binding	99%
O=C(Nc1cnn(-c2csc(C(=O)NC3COC3)c2)c1)Nc1ccccc1Cl	enzyme activity	inhibitor	–	5 µM	remaining activity	97.7%
